According to article PMC9119696 (Nature chemical biology, 2021):

Key:
GST-Pin1 [1] = target: T1, GST-Pin1 (Homo sapiens, UniProt Q13526); assay: Competitive fluorescence polarization; type: binding
Method in brief: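 GST-Pin1 (250 nM) preincubated 14 h at 4 °C with compound and 5 nM N-terminal fluorescein-labelled peptide probe (Bth-D-pThr-Pip-Nal). Buffer: 10 mM HEPES, 10 mM NaCl, 1% glycerol pH 7.4, 10 µg ml-1 BSA, 0.01% Tween-20, 1 mM DTT. Ki calculated from probe concentration, 85% probe bound and Pin1 concentration. Kinact from dose- and time-dependent runs. n = 3 samples ± s.e.m.; 2 experiments.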

GST-Pin1 [2] = target: T1, GST-Pin1; assay: Chymotrypsin-coupled PPIase activity assay; type: biochemical; conditions: read-out: apparent Ki (PPIase assay); measured at 12 h
Method in brief: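 GST-Pin1 (50 nM) preincubated with test compound for 12 h at 4 °C in 35 mM HEPES pH 7.8, 0.2 mM DTT, 0.1 mg ml-1 BSA. Chymotrypsin (final 6 mg ml-1) was added just before starting, followed by Suc-Ala-pSer-Pro-Phe-pNA substrate.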

Pin1 = assay: Live cell competition pulldown; type: cell-based
Method in brief: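 2.5 million cells per 10-cm plate, dosed next day with DMSO or test compound (5 h, or as indicated). Cells washed in cold PBS, scraped and lysed in HEPES pH 7.4/NP-40 buffer with TCEP. Lysate (500 µg) incubated with desthiobiotin probe (1 µM, 1 h, 4 °C), then streptavidin agarose (1.5 h, 4 °C). Pin1 pulldown detected by immunoblot.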

[3] = Hepatic microsome stability; type: in vitro ADME, mouse; conditions: 1 μM, 1 mg ml^−1 microsomes, NADPH
Method in brief: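 Test compound (1 µM) incubated with hepatic microsomes (1 mg ml-1) in 100 mM KPi, pH 7.4. Reaction started by adding 1 mM NADPH.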

[4] = Mouse pharmacokinetic profiling; type: in vivo; conditions: oral 10 mg kg^–1, three mice
[5] = test system: radioresistant HeLa cells; assay: Radiosensitization AlamarBlue viability assay; type: cell-based; conditions: 7.5 Gy IR
Method in brief: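 HeLa cells seeded at 200 per well. Treated with compound 16 h later, then given 7.5 Gy X-ray 1 h after treatment. AlamarBlue (10% final) added 3 days post-irradiation. Absorbance read at 570 nm, 600 nm reference, 4 days post-irradiation. Background taken from cell-free wells; % survival set against DMSO-treated, nonirradiated controls.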

[6] = test system: germinal center (GC) B cells; assay: In vivo germinal center B cell evaluation; set-up: species or system mice; conditions: IP 40 mg kg^−1 on days 7 and 9 after NP-OVA immunization, day 11
Method in brief: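 WT mice immunised with NP-OVA and killed on day 11. Lymph node cells Fc-blocked with anti-CD16/32 (2 µg ml-1, 5–10 min), then stained 20–40 min with B220, FAS and CD38 antibodies. Germinal centre B cells gated as live/single B220+ CD38lo FAShi by flow cytometry. Two-tailed Student's t test.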

[7] = test system: 275 human cancer cell lines; assay: PRISM cancer cell viability screening; type: cell-based; conditions: 5-day treatment, 275 cell lines
Method in brief: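 Pooled, 24-nucleotide-barcoded cancer cell lines (275 in total) exposed to test compound for 5 days. Eight-point curve in fourfold dilutions from a top concentration of 20 µM.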

WT PATU-8988T cells = assay: 2D growth over time viability; type: cell-based; conditions: 1 μM, 6 and 8 days
Method in brief: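 PATU-8988T cells plated at 100 per well (other lines 500), with one plate per time point (days 0, 2, 4, 6, 8). Treated the day after plating with DMSO or compound and held at 37 °C, 5% CO2. Medium plus fresh compound replaced every 48 h. CellTiter-Glo luminescence read; day 0 read before treatment. Values divided by mean day 0 reading; n = 3 biological replicates.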

PATU-8988T Pin1 KO cells = assay: 2D growth over time viability; type: cell-based; conditions: 1 μM, up to 8 days
Method in brief: (§1)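 Cells seeded at 500 per well (PATU-8988T: 100 per well) and dosed with test compound or DMSO the next day. Kept at 37 °C, 5% CO2, with medium and compound renewed every 48 h. One plate per time point (days 0, 2, 4, 6, 8); the day 0 plate was read before dosing. Viability measured by CellTiter-Glo luminescence.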

MDA-MB-468 = assay: 2D growth over time viability; type: cell-based; conditions: up to 8 days, 2.5 μM
Method in brief: as §1

PC3 = assay: 2D growth over time viability; type: cell-based; conditions: up to 8 days
Method in brief: as §1

Kuramochi = assay: 2D growth over time viability; type: cell-based; conditions: up to 8 days
Method in brief: as §1

NBL-S = assay: 2D growth over time viability; type: cell-based; conditions: 2.5 μM after 8 days
Method in brief: as §1

PATU-8988T WT Pin1 cells = assay: 3D Matrigel dome antiproliferative assay; type: cell-based; conditions: 1 μM, 9-day treatment
Method in brief: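 1,000 cells per Matrigel dome, one dome per well, left 15 min at 37 °C to solidify. Medium with test compound renewed every 3 days. After 9 days, 3D CellTiter-Glo was added and the plate shaken 1 h at room temperature before reading luminescence. n = 9 biological replicates per condition.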

PATU-8988T cells = assay: Apoptosis analysis; type: cell-based
Method in brief: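 PATU-8988T cells treated in triplicate for 6 days with DMSO (0.1%), test compound (1.0 or 2.5 µM) or a non-covalent analogue (2.5 µM), with medium replaced on day 3. Staurosporine (1 µM, 4 h) served as positive control. Cleaved caspase 3 and Pin1 assessed by Western blot. AnnexinV-FITC/7-AAD FACS scored live, early and late apoptotic cells; mean with SD, n=3.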

c-Myc protein levels = assay: c-Myc protein level immunoblot; type: cell-based
[8] = test system: transplanted neuroblastoma cells in zebrafish embryos; assay: Zebrafish neuroblastoma allograft transplant model; type: in vivo; conditions: 100 μM in fish water, 5 days
Method in brief: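 Neuroblastoma cells obtained by dicing 4-month-old Tg(dβh:MYCN;dβh:EGFP) fish in PBS and transplanted into embryos. Live fish imaged under identical conditions. Tumour burden quantified as the area of EGFP-fluorescent tumour mass.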

[9] = test system: PINN1, the worm Pin1 homolog; conditions: cited from earlier work
[10] = dose- and time-dependent FP assay

T1 sequence (Q13526 whole entry): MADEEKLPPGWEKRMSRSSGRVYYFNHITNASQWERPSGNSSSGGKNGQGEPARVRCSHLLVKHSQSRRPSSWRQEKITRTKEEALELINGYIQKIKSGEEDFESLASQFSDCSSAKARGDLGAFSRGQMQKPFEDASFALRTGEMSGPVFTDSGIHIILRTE

CC(C)(C)CN(C(=O)CCl)C1CCS(=O)(=O)C1 (stereo not shown) [Sulfopin]
Kinact (GST-Pin1 [1]; [10]): 0.03 min⁻¹
second-order rate constant (Kinact/Ki) (GST-Pin1 [1]; [10]): 84 M⁻¹ s⁻¹
Ki (GST-Pin1 [1]; read-out: apparent Ki (FP assay), after 14 h incubation): 17 nM
Ki (GST-Pin1 [2]): 211 nM
time to complete Pin1 engagement (Pin1; 1-μM treatment, PATU-8988T cells): ≤ 4 h
concentration fully engaging Pin1 (Pin1; HCT116 cells, 5 h): 0.5 µM
concentration of maximal Pin1 engagement (Pin1; PATU-8988T and HCT116 cells, 5 h): 0.5 to 1 µM
concentration fully engaging Pin1 (Pin1; PATU-8988T cells, 5 h): 1 µM
Pin1 engagement after 72 h (Pin1; PATU-8988T or HCT116 cells, 72 h): > 50%
half-life in mouse hepatic microsomes [3]: 41 min
oral bioavailability (F%) [4]: 30%
Cmax ([4]; read-out: average cmax (peak concentration)): 11.5 µM
resensitization to irradiation [5]: significantly resensitized them to irradiation in a dose-dependent manner
proportion of GC B cells compared to vehicle [6]: 1.34 fold
antiproliferative activity (PRISM) [7]: limited to no antiproliferative activity
number of cell lines with EC50 <3 μM [7]: nine
effect on cellular viability (WT PATU-8988T cells): significant effect on cellular viability after 6 and 8 days
effect on cellular viability (PATU-8988T Pin1 KO cells): no significant effect on viability
antiproliferative effect (growth over time) (MDA-MB-468): most pronounced sensitivity
antiproliferative effect (growth over time) (PC3): only slight effects
antiproliferative effect (growth over time) (Kuramochi): only slight effects
antiproliferative effect (growth over time) (NBL-S): significant viability effects
antiproliferative activity in 3D Matrigel domes (PATU-8988T WT Pin1 cells): modest antiproliferative activity
Pin1 protein levels (PATU-8988T cells; 5 or 6 days, 1 μM, 2.5 μM, Western blot): Pin1 levels were not changed
induction of apoptosis (PATU-8988T cells; treatments of up to 6 days, 1 and 2.5 μM): does not induce apoptosis
c-Myc protein levels (c-Myc protein levels): increased c-Myc protein levels
eGFP-labeled tumor mass size [8]: decreased in size
inhibition of PINN1 in Caenorhabditis elegans [9]: inhibited PINN1
